In brackets after ≈: the same amount, converted by molar mass. Activity calls are given as the source filed them. No cut-off for these calls is given here.

One test deals with Salmonella typhi. Kind of test: Antimicrobial activity against Salmonella typhi at 400 ug/ml after 48 hrs by disc-diffusion assay. The format is functional, Salmonella enterica subsp. enterica serovar Typhi. The note with it: for zone of inhibition at 400 µg/mL: Salmonella enterica, read-out: IZ; for inhibition zone (IZ): Salmonella enterica subsp. enterica serovar Typhi. In short, it runs like this: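 Disc diffusion. A few colonies were grown in nutrient broth for 2.5 h, then spread evenly on dried agar plates. Sterile 6 mm paper discs impregnated with compound were placed on the surface. Plates were incubated at 37 °C and the inhibition zone diameter in mm was read at 48 h. A DMF-only disc served as the negative control and chloramphenicol as the standard.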
In general terms: A growth-free zone around the sample is the usual read-out of agar diffusion tests.

A further test deals with Staphylococcus aureus. Put plainly: Antimicrobial activity against Staphylococcus aureus at 400 ug/ml after 48 hrs by disc-diffusion assay. The format is functional. To be noted: for zone of inhibition at 400 µg/mL: read-out: IZ. In outline:
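Bacteria were grown 2.5 h in nutrient broth and spread evenly over dried agar plates. Sterile 6 mm paper discs were impregnated with 400 µg/mL compound and placed on the inoculated surface. A DMF solvent-only disc served as negative control and chloramphenicol as reference. Plates were incubated at 37 °C and inhibition zone diameter (mm) was read at 48 h.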

The test system of the next test is Aspergillus niger. Put plainly: Antimicrobial activity against Aspergillus niger after 72 hrs by broth dilution assay. It is filed as functional. In short, it runs like this:
(§1)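 Tube broth dilution in Sabouraud's Dextrose medium. Compound was dissolved in DMF and tested over 15.62 to 8000 µg/mL. Tubes were inoculated with fungal culture suspension and incubated at 25 °C for 72 h alongside a control. MIC was taken as the lowest concentration giving no turbidity.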

Another test concerns Bacillus anthracis. Put plainly: Antimicrobial activity against Bacillus anthracis at 400 ug/ml after 48 hrs by disc-diffusion assay. The format is functional. The note with it: for zone of inhibition at 400 µg/mL: read-out: IZ.
Another test relates to Candida albicans. Put plainly: Antimicrobial activity against Candida albicans after 72 hrs by broth dilution assay. It is filed as functional. In short, it runs like this: as §1
A general note: In broth dilution the organism is exposed to a series of concentrations in liquid medium.

A further test has as its system Aspergillus fumigatus. Kind of test: Antimicrobial activity against Aspergillus fumigatus after 72 hrs by broth dilution assay. The format is functional. In outline: as §1

On to `O=C1[C@@H](Cl)[C@@H](c2cc(/N=N/c3ccc([N+](=O)[O-])cc3)ccc2O)N1c1ccc(Cl)cc1`, for which the zone of inhibition at 400 µg/mL came out at 10 mm in the test with Salmonella typhi, 17 mm in the test on Staphylococcus aureus and 21 mm in the test on Bacillus anthracis. In addition, the MIC (in general, the lowest concentration that inhibits growth of the organism) stood at 2000 µg/mL (≈ 4.37 mM) in the test with Aspergillus niger and 250 µg/mL (≈ 0.547 mM) against Candida albicans. Further, in the test with Aspergillus fumigatus, the MIC result is “inactive”.
Take `COc1cc([C@@H]2[C@H](Cl)C(=O)N2NC(=O)CC(=O)Nc2ccccc2)ccc1OC(C)=O`: the “inhibition zone (IZ)” value in the test with Salmonella typhi and with Bacillus anthracis was “inactive” throughout. For the same molecule, the zone of inhibition at 400 µg/mL in the test on Staphylococcus aureus was found to be 10 mm. The MIC stood at 4000 µg/mL (≈ 8.97 mM) with Aspergillus niger and 1000 µg/mL (≈ 2.24 mM) against Candida albicans.
For the molecule `O=C1[C@@H](Cl)[C@@H](c2cc(/N=N/c3ccc([N+](=O)[O-])cc3)ccc2O)N1c1ccc(F)cc1`, the “inhibition zone (IZ)” value in the test with Salmonella typhi and in the test on Staphylococcus aureus was “inactive” each time. Also, the MIC is 4000 µg/mL (≈ 9.07 mM) against Aspergillus niger and 2000 µg/mL (≈ 4.54 mM) in the test on Candida albicans. Besides, the zone of inhibition at 400 µg/mL with Bacillus anthracis is 12 mm.
In the case of `COc1cc([C@@H]2[C@H](Cl)C(=O)N2NC(=O)CC(=O)Nc2cccc([N+](=O)[O-])c2)ccc1OC(C)=O`, the zone of inhibition at 400 µg/mL with Salmonella typhi came out at 31 mm; with Staphylococcus aureus, 27 mm; in the test on Bacillus anthracis, 33 mm. For the same molecule, the MIC against Aspergillus niger was found to be 2000 µg/mL (≈ 4.07 mM); in the test with Candida albicans it was 62.5 µg/mL (≈ 0.127 mM).
In the case of `COc1cc([C@@H]2[C@H](Cl)C(=O)N2NC(=O)CC(=O)Nc2cccc(Cl)c2)ccc1OC(C)=O`, the zone of inhibition at 400 µg/mL with Salmonella typhi amounted to 17 mm; in the test on Staphylococcus aureus, 26 mm; in the test with Bacillus anthracis, 22 mm. The MIC turned out to be 2000 µg/mL (≈ 4.16 mM) in the test with Aspergillus niger and 125 µg/mL (≈ 0.26 mM) with Candida albicans.
With `COc1cc([C@@H]2[C@H](Cl)C(=O)N2NC(=O)CC(=O)Nc2ccccc2Cl)ccc1OC(C)=O`, the “inhibition zone (IZ)” value in the test with Salmonella typhi is “inactive”. Further, the values for the zone of inhibition at 400 µg/mL with Staphylococcus aureus and in the test with Bacillus anthracis were 12 mm and 21 mm, respectively. The MIC with Aspergillus niger was 1000 µg/mL (≈ 2.08 mM); in the test with Candida albicans it was 500 µg/mL (≈ 1.04 mM).
Take `O=C(N[C@H](CO)[C@H](O)c1ccc([N+](=O)[O-])cc1)C(Cl)Cl` [CHLORAMPHENICOL]: the zone of inhibition at 400 µg/mL with Salmonella typhi was found to be 36 mm; with Staphylococcus aureus, 32 mm; with Bacillus anthracis it was 34 mm. Also, the MIC result with Aspergillus niger, in the test with Candida albicans and with Aspergillus fumigatus was “inactive” each time.
`O=C1[C@@H](Cl)[C@@H](c2cc(/N=N/c3cccc([N+](=O)[O-])c3)ccc2O)N1c1ccc(F)cc1`: the zone of inhibition at 400 µg/mL with Salmonella typhi amounted to 21 mm; in the test with Staphylococcus aureus it was 29 mm; in the test on Bacillus anthracis it was 28 mm. In addition, the MIC was found to be 500 µg/mL (≈ 1.13 mM) against Aspergillus niger and 62.5 µg/mL (≈ 0.142 mM) in the test with Candida albicans.
Take `O=C1[C@@H](Cl)[C@@H](c2cc(/N=N/c3cccc([N+](=O)[O-])c3)ccc2O)N1c1ccc(Cl)cc1`: the zone of inhibition at 400 µg/mL came out at 27 mm in the test on Salmonella typhi, 30 mm in the test on Staphylococcus aureus and 32 mm with Bacillus anthracis. In addition, the MIC against Aspergillus niger stood at 1000 µg/mL (≈ 2.19 mM); against Candida albicans, 125 µg/mL (≈ 0.273 mM).
`O=C1[C@@H](Cl)[C@@H](c2cc(/N=N/c3cccc([N+](=O)[O-])c3)ccc2O)N1c1ccccc1`: the figures for the zone of inhibition at 400 µg/mL in the test with Salmonella typhi, in the test with Staphylococcus aureus and with Bacillus anthracis were 18 mm, 24 mm and 31 mm, respectively. Further, the MIC in the test on Aspergillus niger worked out at 4000 µg/mL (≈ 9.46 mM); against Candida albicans it was 1000 µg/mL (≈ 2.37 mM).
Regarding `O=C1[C@@H](Cl)[C@@H](c2cc(/N=N/c3ccc([N+](=O)[O-])cc3)ccc2O)N1c1ccc(Br)cc1`, the “inhibition zone (IZ)” value with Salmonella typhi and in the test on Staphylococcus aureus was “inactive” each time. In addition, the MIC in the test with Aspergillus niger and with Candida albicans was 4000 µg/mL (≈ 7.97 mM) each time. Further, the zone of inhibition at 400 µg/mL in the test on Bacillus anthracis came to 8 mm. Moreover, the MIC result with Aspergillus fumigatus is “inactive”.
Consider `O=C1[C@@H](Cl)[C@@H](c2cc(/N=N/c3ccc([N+](=O)[O-])cc3)ccc2O)N1c1ccccc1`, for which, in the test with Salmonella typhi, the “inhibition zone (IZ)” value was “inactive”. Moreover, the zone of inhibition at 400 µg/mL with Staphylococcus aureus was determined as 8 mm; with Bacillus anthracis, 10 mm. Further, the values for the MIC with Aspergillus niger and in the test with Candida albicans were 4000 µg/mL (≈ 9.46 mM) and 2000 µg/mL (≈ 4.73 mM), respectively. The MIC entry with Aspergillus fumigatus was “inactive”.
Consider `O=C1[C@@H](Cl)[C@@H](c2cc(/N=N/c3cccc([N+](=O)[O-])c3)ccc2O)N1c1ccc(Br)cc1`, for which the figures for the zone of inhibition at 400 µg/mL in the test with Salmonella typhi, with Staphylococcus aureus and in the test with Bacillus anthracis were 8 mm, 11 mm and 17 mm, respectively. In the test with Aspergillus niger, this molecule came in with an MIC of 4000 µg/mL (≈ 7.97 mM). Further, the MIC entry in the test on Candida albicans is “inactive”.
Regarding `OC(Cn1cncn1)(Cn1cncn1)c1ccc(F)cc1F` [FLUCONAZOLE], the “inhibition zone (IZ)” value in the test on Salmonella typhi, with Staphylococcus aureus and in the test with Bacillus anthracis was “inactive” each time. For the same molecule, the figures for the MIC with Aspergillus niger and in the test with Candida albicans were 2000 µg/mL (≈ 6.53 mM) and 250 µg/mL (≈ 0.816 mM), respectively.
As for `COc1cc([C@@H]2[C@H](Cl)C(=O)N2NC(=O)CC(=O)Nc2ccccc2[N+](=O)[O-])ccc1OC(C)=O`, the “inhibition zone (IZ)” value with Salmonella typhi is “inactive”. In addition, the zone of inhibition at 400 µg/mL with Staphylococcus aureus was found to be 11 mm; in the test with Bacillus anthracis, 17 mm. In addition, the MIC turned out to be 4000 µg/mL (≈ 8.15 mM) in the test with Aspergillus niger and 2000 µg/mL (≈ 4.07 mM) in the test with Candida albicans.
On to `COc1cc([C@@H]2[C@H](Cl)C(=O)N2NC(=O)CC(=O)Nc2ccc([N+](=O)[O-])cc2)ccc1OC(C)=O`, for which the “inhibition zone (IZ)” value in the test on Salmonella typhi and in the test with Staphylococcus aureus was “inactive” throughout. In addition, the MIC in the test on Aspergillus niger amounted to 4000 µg/mL (≈ 8.15 mM); in the test with Candida albicans, 1000 µg/mL (≈ 2.04 mM). Moreover, the zone of inhibition at 400 µg/mL in the test with Bacillus anthracis turned out to be 12 mm.
As to `COc1cc([C@@H]2[C@H](Cl)C(=O)N2NC(=O)CC(=O)Nc2ccc(Cl)cc2)ccc1OC(C)=O`, the figures for the zone of inhibition at 400 µg/mL in the test with Salmonella typhi, with Staphylococcus aureus and in the test with Bacillus anthracis were 29 mm, 30 mm and 34 mm, respectively. Besides, the MIC is 1000 µg/mL (≈ 2.08 mM) in the test on Aspergillus niger and 31.2 µg/mL (≈ 0.0651 mM) against Candida albicans.
